Publication PMC6944222 (Toxicological Sciences, 2019)

What was measured:
[1] = system: expressed human CYP and CES enzymes; format: in vitro ADME; conditions: for total in vivo CLint estimated with expressed enzymes: expressed enzyme-based IVIVE; for metabolism profile (enzymes responsible): human hepatic CYP and CES enzymes
[2] = IVIVE of total hepatic intrinsic clearance; format: in vitro ADME, human; conditions: for Hepatic CLint_vivo: model estimated; for total CLint_vivo estimated with HLMs and cytosol (subcellular fraction): subcellular fraction-based IVIVE
Procedure, shortened: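 Pooled human liver microsomes and cytosol from 150 adults (75 male, 75 female). […] In vitro CLint was scaled to the in vivo hepatic value using microsomal or cytosolic protein content and liver weight. Enzyme ontogeny was expressed as a fraction of adult expression.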

[3] = ref Willemin et al. (2015); cited from earlier work
[4] = stated as known, no reference given; cited from earlier work

Cc1c(COC(=O)[C@@H]2[C@H](/C=C(\Cl)C(F)(F)F)C2(C)C)cccc1-c1ccccc1 (racemic) [Bifenthrin, bifenthrin]
total in vivo CLint estimated with expressed enzymes [1]: 145 l/h/kg liver | metabolism profile (enzymes responsible) [1]: metabolized only by CYP enzymes | Hepatic CLint_vivo ([2]; person five): 58 L/h | Hepatic CLint_vivo ([2]; person four): 36 L/h | Hepatic CLint_vivo ([2]; person one): 10 L/h | Hepatic CLint_vivo ([2]; person six): 67 L/h | Hepatic CLint_vivo ([2]; person three): 16 L/h | Hepatic CLint_vivo ([2]; person two): 5 L/h

CC1(C)[C@H](C(=O)OCc2cccc(Oc3ccccc3)c2)[C@@H]1C=C(Cl)Cl [CPM, cis-permethrin]
in vivo CLint in cryopreserved hepatocytes [3]: 60 l/h/kg liver | log Kow [4]: 6.1 | contribution of CES enzymes to human hepatic metabolism ([1]; IVIVE of expressed enzyme data): more than 70% | total in vivo CLint estimated with expressed enzymes [1]: 70,481 l/h/kg liver | metabolism profile (enzymes responsible) [1]: metabolized by CYP and CES enzymes | Hepatic CLint_vivo ([2]; person five): 186 L/h | Hepatic CLint_vivo ([2]; person four): 115 L/h | Hepatic CLint_vivo ([2]; person one): 34 L/h | Hepatic CLint_vivo ([2]; person six): 217 L/h | Hepatic CLint_vivo ([2]; person three): 51 L/h | Hepatic CLint_vivo ([2]; person two): 20 L/h | total CLint_vivo estimated with HLMs and cytosol (subcellular fraction) [2]: 6,68 l/h/kg liver

CC1(C)[C@H](C(=O)O[C@H](C#N)c2cccc(Oc3ccccc3)c2)[C@@H]1C=C(Br)Br [DLM, deltamethrin]
log Kow [4]: 4.61 | total in vivo CLint estimated with expressed enzymes [1]: 36,782 l/h/kg liver | Hepatic CLint_vivo ([2]; person five): 2066 L/h | Hepatic CLint_vivo ([2]; person four): 1282 L/h | Hepatic CLint_vivo ([2]; person one): 375 L/h | Hepatic CLint_vivo ([2]; person six): 2417 L/h | Hepatic CLint_vivo ([2]; person three): 565 L/h | Hepatic CLint_vivo ([2]; person two): 224 L/h | total CLint_vivo estimated with HLMs and cytosol (subcellular fraction) [2]: 7,418 l/h/kg liver
